Laboratory results from ChEMBL document CHEMBL3739417, “Synthesis and biological evaluation of novel 4,5-disubstituted 2H-1,2,3-triazoles as cis-constrained analogues of combretastatin A-4” (2015).

Columns and labels:
Type in all cases: functional
[1] = Growth inhibition of human DU145 cells after 48 hrs by sulforhodamine B assay; details: DU-145, 48 h
Method in brief: (§1)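 NCI-60 panel screen by SRB assay (Rubinstein method). Percentage growth taken from optical density of SRB colour, read before and 48 hrs after exposure to compound or vehicle control. All analogues first screened at 10^-5 M. Analogues giving 60% growth inhibition at that level in at least eight lines then went to a five-concentration dose-response study.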

[2] = Growth inhibition of human LOXIMVI cells after 48 hrs by sulforhodamine B assay; details: LOX IMVI; method in brief: as §1
[3] = Growth inhibition of human PC3 cells after 48 hrs by sulforhodamine B assay; details: PC-3, 48 h; method in brief: as §1
[4] = Growth inhibition of human SF268 cells after 48 hrs by sulforhodamine B assay; details: SF-268, 48 h; method in brief: as §1
786-0 = assay: Growth inhibition of human 786-0 cells after 48 hrs by sulforhodamine B assay; details: 786-0, 48 h; method in brief: as §1
[5] = Growth inhibition of human RPMI8226 cells after 48 hrs by sulforhodamine B assay; details: RPMI-8226, 48 h; method in brief: as §1
MDA-MB-435 = assay: Growth inhibition of human MDA-MB-435 cells after 48 hrs by sulforhodamine B assay; details: MDA-MB-435, 48 h
Method in brief: (§2)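 NCI-60 sulforhodamine B screen. Compounds were first tested at a single dose of 10⁻⁵ M; hits, defined as ≥60% growth inhibition in at least eight lines, went on to a five-concentration dose–response. SRB optical density was read before and 48 h after exposure to compound or vehicle. Percentage growth was calculated from OD.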

[6] = Growth inhibition of human HOP62 cells after 48 hrs by sulforhodamine B assay; details: HOP-62, 48 h; method in brief: as §1
SK-MEL-2 = assay: Growth inhibition of human SK-MEL-2 cells after 48 hrs by sulforhodamine B assay; details: SK-MEL-2, 48 h; method in brief: as §1
[7] = Growth inhibition of human NCI-ADR-RES cells after 48 hrs by sulforhodamine B assay; method in brief: as §1
KM12 = assay: Growth inhibition of human KM12 cells after 48 hrs by sulforhodamine B assay; details: KM12, 48 h; method in brief: as §1
NCI-H460 = assay: Growth inhibition of human NCI-H460 cells after 48 hrs by sulforhodamine B assay; details: NCI-H460, 48 h; method in brief: as §1
NCI-H23 = assay: Growth inhibition of human NCI-H23 cells after 48 hrs by sulforhodamine B assay; details: NCI-H23, 48 h; method in brief: as §1
[8] = Growth inhibition of human SF295 cells after 48 hrs by sulforhodamine B assay; details: SF-295, 48 h; method in brief: as §1
[9] = Growth inhibition of human OVCAR3 cells after 48 hrs by sulforhodamine B assay; details: OVCAR-3, 48 h; method in brief: as §2
CAKI-1 = assay: Growth inhibition of human CAKI-1 cells after 48 hrs by sulforhodamine B assay; details: CAKI-1, 48 h; method in brief: as §1
[10] = Growth inhibition of human SKOV3 cells after 48 hrs by sulforhodamine B assay; details: SK-OV-3, 48 h; method in brief: as §1
[11] = Growth inhibition of human MOLT4 cells after 48 hrs by sulforhodamine B assay; details: MOLT-4, 48 h; method in brief: as §1
K562 = assay: Growth inhibition of human K562 cells after 48 hrs by sulforhodamine B assay; details: K562, 48 h; method in brief: as §1
[12] = Growth inhibition of human HCT15 cells after 48 hrs by sulforhodamine B assay; details: HCT-15, 48 h; method in brief: as §1
HT-29 = assay: Growth inhibition of human HT-29 cells after 48 hrs by sulforhodamine B assay; details: HT-29, 48 h; method in brief: as §1
MDA-MB-468 = assay: Growth inhibition of human MDA-MB-468 cells after 48 hrs by sulforhodamine B assay; details: MDA-MB-468, 48 h; method in brief: as §1
U-251 = assay: Growth inhibition of human U251 cells after 48 hrs by sulforhodamine B assay; details: U-251, 48 h; method in brief: as §1
[13] = Growth inhibition of human SNB75 cells after 48 hrs by sulforhodamine B assay; details: SNB-75, 48 h; method in brief: as §1
A549 = assay: Growth inhibition of human A549/ATCC cells after 48 hrs by sulforhodamine B assay; details: A549, 48 h; method in brief: as §1
[14] = Growth inhibition of human HCC2998 cells after 48 hrs by sulforhodamine B assay; details: HCC 2998, 48 h; method in brief: as §1
[15] = Growth inhibition of human HL-60(TB) cells after 48 hrs by sulforhodamine B assay; details: HL-60, 48 h; method in brief: as §1
ACHN = assay: Growth inhibition of human ACHN cells after 48 hrs by sulforhodamine B assay; method in brief: as §1
MDA-MB-231 = assay: Growth inhibition of human MDA-MB-231 cells after 48 hrs by sulforhodamine B assay; details: MDA-MB-231, 48 h; method in brief: as §1
[16] = Growth inhibition of human SW620 cells after 48 hrs by sulforhodamine B assay; details: SW-620, 48 h; method in brief: as §1
MCF7 = assay: Growth inhibition of human MCF7 cells after 48 hrs by sulforhodamine B assay; details: MCF7, 48 h; method in brief: as §1
A498 = assay: Growth inhibition of human A498 cells after 48 hrs by sulforhodamine B assay; details: A498, 48 h; method in brief: as §2
SK-MEL-5 = assay: Growth inhibition of human SK-MEL-5 cells after 48 hrs by sulforhodamine B assay; details: SK-MEL-5, 48 h; method in brief: as §1
[17] = Growth inhibition of human COLO205 cells after 48 hrs by sulforhodamine B assay; details: COLO 205, 48 h; method in brief: as §1
CCRF-CEM = assay: Growth inhibition of human CCRF-CEM cells after 48 hrs by sulforhodamine B assay; method in brief: as §1
[18] = Growth inhibition of human UO31 cells after 48 hrs by sulforhodamine B assay; details: UO-31, 48 h; method in brief: as §1
[19] = Growth inhibition of human HOP92 cells after 48 hrs by sulforhodamine B assay; details: HOP-92, 48 h; method in brief: as §1
[20] = read-out: LD50 (the source's name)

COc1cc(-c2n[nH]nc2-c2ccc3c(c2)OCCO3)cc(OC)c1OC
< 10 nM: GI50 (786-0) | GI50 (MDA-MB-435) | GI50 (SK-MEL-2) | GI50 [7] | GI50 (KM12) | GI50 [8] | GI50 [9] | GI50 (CAKI-1) | GI50 [10] | GI50 (K562) | GI50 [12] | GI50 [13] | GI50 (ACHN) | GI50 [16] | GI50 (MCF7) | GI50 (SK-MEL-5) | GI50 [18] | GI50 [19]
19 nM: GI50 [15]
> 100 µM: LD50 (concentration killing 50% of cells) [16]
18 nM: GI50 [2] | GI50 [3] | GI50 [6]
39 nM: GI50 [14]
33 nM: GI50 [5]
34 nM: GI50 (CCRF-CEM)
10 nM: GI50 (A498)
27 nM: GI50 [17]
48 nM: GI50 (NCI-H23)
25 nM: GI50 [1] | GI50 (NCI-H460) | GI50 (HT-29)
44 nM: GI50 (MDA-MB-231)
> 100000 nM: CC50 [1, 20] | CC50 [2, 20] | CC50 [3, 20] | CC50 [4, 20] | LC50 (concentration killing 50% of cells) (786-0; read-out: LD50) | CC50 [5, 20] | LC50 (concentration killing 50% of cells) (MDA-MB-435; read-out: LD50) | LC50 (concentration killing 50% of cells) ([6]; read-out: LD50) | CC50 (SK-MEL-2; [20]) | CC50 [7, 20] | LC50 (concentration killing 50% of cells) (KM12; read-out: LD50) | CC50 (NCI-H460; [20]) | LC50 (concentration giving 50% cell kill) (NCI-H23; read-out: LD50) | CC50 [8, 20] | LC50 (concentration giving 50% net cell kill) ([9]; read-out: LD50) | CC50 (CAKI-1; [20]) | LC50 (concentration killing 50% of cells) ([10]; read-out: LD50) | CC50 [11, 20] | CC50 (K562; [20]) | CC50 [12, 20] | LC50 (concentration killing 50% of cells) (HT-29; read-out: LD50) | CC50 (MDA-MB-468; [20]) | CC50 (U-251; [20]) | CC50 [13, 20] | CC50 (A549; [20]) | CC50 [14, 20] | CC50 [15, 20] | CC50 (ACHN; [20]) | CC50 (MDA-MB-231; [20]) | CC50 (MCF7; [20]) | LC50 (50% net cell kill) (A498; read-out: LD50) | CC50 (SK-MEL-5; [20]) | CC50 [17, 20] | LC50 (concentration killing 50% of cells) (CCRF-CEM; read-out: LD50) | LC50 (concentration killing 50% of cells) ([18]; read-out: LD50) | CC50 [19, 20]
69 nM: GI50 [4]
23 nM: GI50 (A549)
15 nM: GI50 (MDA-MB-468)
20 nM: GI50 (U-251)
40 nM: GI50 [11]
